Test results taken from publication PMC4878416 (Diabetes, 2016).

What was measured:
[1] = target: DYRK1A (Homo sapiens, UniProt Q13627); experiment: Human kinome profiling, DYRK1A; format: biochemical; conditions: 100 nmol/L
[2] = target: DYRK1B (Homo sapiens, UniProt Q9Y463); experiment: Human kinome profiling, DYRK1B; format: biochemical
In short: (§1)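 Human kinases profiled by commercial providers under their standard protocols; ATP within 15 μmol/L of the apparent KM for each enzyme.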

[3] = target: T1, DYRK3 (Homo sapiens, UniProt O43781); experiment: Human kinome profiling, DYRK3; format: biochemical
T1 sequence (O43781 1-588): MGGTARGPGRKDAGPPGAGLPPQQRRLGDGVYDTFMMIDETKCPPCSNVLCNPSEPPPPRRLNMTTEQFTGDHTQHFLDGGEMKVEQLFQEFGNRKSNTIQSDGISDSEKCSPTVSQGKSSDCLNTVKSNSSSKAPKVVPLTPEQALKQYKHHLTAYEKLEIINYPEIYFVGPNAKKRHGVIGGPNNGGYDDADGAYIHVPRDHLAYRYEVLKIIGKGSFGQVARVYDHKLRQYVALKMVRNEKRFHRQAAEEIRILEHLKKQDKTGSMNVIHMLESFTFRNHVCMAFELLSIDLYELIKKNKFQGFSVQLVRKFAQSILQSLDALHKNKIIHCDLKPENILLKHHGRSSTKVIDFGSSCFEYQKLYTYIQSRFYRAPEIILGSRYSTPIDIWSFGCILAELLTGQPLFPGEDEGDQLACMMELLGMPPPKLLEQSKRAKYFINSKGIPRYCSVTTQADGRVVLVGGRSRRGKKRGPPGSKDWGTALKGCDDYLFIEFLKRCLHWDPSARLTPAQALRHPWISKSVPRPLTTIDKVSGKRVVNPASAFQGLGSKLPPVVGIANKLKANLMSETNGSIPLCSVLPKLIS
In short: as §1

[4] = target: CLK1 (Homo sapiens, UniProt P49759); experiment: Human kinome profiling, CLK1; format: biochemical
In short: as §1

[5] = target: CLK2 (Homo sapiens, UniProt P49760); experiment: Human kinome profiling, CLK2; format: biochemical
In short: as §1

[6] = target: CLK3 (Homo sapiens, UniProt P49761); experiment: Human kinome profiling, CLK3; format: biochemical
In short: as §1

[7] = target: CLK4 (Homo sapiens, UniProt Q9HAZ1); experiment: Human kinome profiling, CLK4; format: biochemical
In short: as §1

[8] = system: p27KIP phosphorylation (S10); experiment: Western blot of p27KIP phosphorylation; format: cell-based, rat; conditions: INS-1E cells, 24 or 48 h, 10 μmol/L harmine or 0.5 μmol/L 5-IT
In short: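 Cells were treated after overnight attachment and lysed in RIPA buffer. Western blots were probed for p27KIP S10 phosphorylation, with actin as loading control.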

[9] = system: intact human islets; format: cell-based; conditions: intact islets of three donors, 1 μmol/L, 6 days
In short: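 Intact islets from three donors received DMSO or 1 μmol/L test compound for 6 days, and expression was averaged geometrically. Fold changes were regressed by five-dimensional least squares against published expression data from sorted α, β, acinar, large-duct, small-duct and uncharacterised islet cells to estimate cell-mass changes. Significance was assessed by randomising the assignment of sorted replicate samples to cell types.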

[10] = system: human β-cells; format: in vivo; conditions: 0.25 mg/kg/BW i.p. twice a week for 3 weeks, vs vehicle
In short: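 NSG mice (male, 8–10 weeks old) were grafted with 1,000 IEQ of human islets under the kidney capsule. From 1 week post-graft they received test compound (0.25 mg/kg i.p., 50% DMSO) or vehicle twice weekly for 3 weeks, followed by BrdU 100 mg/kg i.p. for 3 days and sacrifice at 6 h. Graft sections were co-stained for insulin or PDX-1 with BrdU, Ki67 or pHH3. 1,000–2,000 β-cells were counted per animal; n = 3–4; mean ± SEM; unpaired t test.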

[11] = system: endogenous NSG pancreatic islets β-cells; experiment: β-cell proliferation in endogenous pancreatic islets of NSG mice; format: in vivo, mouse; conditions: 0.25 mg/kg/BW i.p. twice a week for 3 weeks, vs nontreated or sham-operated mice
In short: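 Pancreata came from human islet-grafted NSG mice dosed i.p. with test compound (0.25 mg/kg, 50% DMSO) or vehicle twice weekly for 3 weeks. Mice then received BrdU 100 mg/kg i.p. for 3 days and were killed 6 h after the final injection. Sections were stained for insulin, BrdU and DAPI, and BrdU+ β-cells were quantified; n = 4; mean ± SEM; unpaired t test.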

[12] = system: α-cells of human islet grafts; experiment: α-cell proliferation in human islets grafted under the mouse kidney capsule; format: in vivo; conditions: 0.25 mg/kg/BW i.p. twice a week for 3 weeks
[13] = system: α-cells of endogenous mouse pancreas; experiment: α-cell proliferation in endogenous mouse pancreas; format: in vivo; conditions: 0.25 mg/kg/BW i.p. twice a week for 3 weeks
[14] = system: liver, adipose, muscle and kidney tissue; experiment: Proliferation; format: in vivo, mouse; conditions: 3-week treatment, 0.25 mg/kg/BW i.p.
In short: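 Male NSG mice (8–10 weeks old) carried human islet kidney-capsule grafts. From 1 week post-graft they received test compound i.p. at 0.25 mg/kg in 50% DMSO or vehicle, twice weekly for 3 weeks. BrdU was then given at 100 mg/kg i.p. for 3 days, and mice were killed 6 h after the last dose. BrdU+ nuclei were counted in liver and muscle (≥3,000 cells) and in visceral/subcutaneous adipose (1,000–2,000 cells).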

[15] = system: human islet cells (all cell types); experiment: Proliferation of other cell types in the heterogeneous human islet cell culture; format: cell-based

Sequence of CLK3 (P49761 whole entry): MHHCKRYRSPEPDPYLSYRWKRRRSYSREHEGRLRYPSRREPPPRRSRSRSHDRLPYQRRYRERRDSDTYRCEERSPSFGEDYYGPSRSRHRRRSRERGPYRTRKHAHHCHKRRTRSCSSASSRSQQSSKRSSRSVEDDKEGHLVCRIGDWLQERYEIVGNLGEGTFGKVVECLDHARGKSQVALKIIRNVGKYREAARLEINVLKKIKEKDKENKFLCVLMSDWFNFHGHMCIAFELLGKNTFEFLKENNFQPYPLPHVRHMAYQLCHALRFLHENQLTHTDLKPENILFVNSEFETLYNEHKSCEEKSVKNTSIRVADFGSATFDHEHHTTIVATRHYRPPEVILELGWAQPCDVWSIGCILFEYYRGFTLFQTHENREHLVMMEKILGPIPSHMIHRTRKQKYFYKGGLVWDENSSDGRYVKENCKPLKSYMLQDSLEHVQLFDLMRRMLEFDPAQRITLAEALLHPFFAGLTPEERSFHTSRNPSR
Sequence of CLK4 (Q9HAZ1 whole entry): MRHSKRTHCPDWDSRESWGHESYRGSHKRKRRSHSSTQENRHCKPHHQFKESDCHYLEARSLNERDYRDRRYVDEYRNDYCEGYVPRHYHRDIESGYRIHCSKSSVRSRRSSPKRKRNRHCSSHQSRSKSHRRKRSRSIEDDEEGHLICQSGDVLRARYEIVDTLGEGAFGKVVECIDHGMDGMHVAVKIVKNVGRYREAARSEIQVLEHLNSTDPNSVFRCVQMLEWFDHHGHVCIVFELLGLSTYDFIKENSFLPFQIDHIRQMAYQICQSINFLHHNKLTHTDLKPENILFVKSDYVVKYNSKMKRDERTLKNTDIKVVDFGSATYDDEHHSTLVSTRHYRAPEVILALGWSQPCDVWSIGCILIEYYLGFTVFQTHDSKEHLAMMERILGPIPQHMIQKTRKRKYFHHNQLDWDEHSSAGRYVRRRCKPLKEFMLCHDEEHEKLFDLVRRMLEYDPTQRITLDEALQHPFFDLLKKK
Sequence of DYRK1B (Q9Y463 whole entry): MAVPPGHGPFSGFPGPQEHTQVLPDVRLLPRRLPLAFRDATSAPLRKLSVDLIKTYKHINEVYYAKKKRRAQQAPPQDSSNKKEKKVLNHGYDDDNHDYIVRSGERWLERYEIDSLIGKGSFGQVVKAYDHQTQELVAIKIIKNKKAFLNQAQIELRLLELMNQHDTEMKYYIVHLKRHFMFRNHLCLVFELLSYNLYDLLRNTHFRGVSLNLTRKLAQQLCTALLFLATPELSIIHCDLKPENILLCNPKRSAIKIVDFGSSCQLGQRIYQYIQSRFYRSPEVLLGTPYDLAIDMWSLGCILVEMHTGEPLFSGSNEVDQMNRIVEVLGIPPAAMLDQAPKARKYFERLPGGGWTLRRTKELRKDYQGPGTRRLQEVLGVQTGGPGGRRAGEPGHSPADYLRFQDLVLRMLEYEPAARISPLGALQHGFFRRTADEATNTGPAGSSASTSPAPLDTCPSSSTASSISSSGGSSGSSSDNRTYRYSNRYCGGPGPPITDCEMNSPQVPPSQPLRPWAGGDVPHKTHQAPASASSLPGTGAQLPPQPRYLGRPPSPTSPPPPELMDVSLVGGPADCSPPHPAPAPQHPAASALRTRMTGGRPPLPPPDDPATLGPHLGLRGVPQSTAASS
Sequence of CLK1 (P49759 whole entry): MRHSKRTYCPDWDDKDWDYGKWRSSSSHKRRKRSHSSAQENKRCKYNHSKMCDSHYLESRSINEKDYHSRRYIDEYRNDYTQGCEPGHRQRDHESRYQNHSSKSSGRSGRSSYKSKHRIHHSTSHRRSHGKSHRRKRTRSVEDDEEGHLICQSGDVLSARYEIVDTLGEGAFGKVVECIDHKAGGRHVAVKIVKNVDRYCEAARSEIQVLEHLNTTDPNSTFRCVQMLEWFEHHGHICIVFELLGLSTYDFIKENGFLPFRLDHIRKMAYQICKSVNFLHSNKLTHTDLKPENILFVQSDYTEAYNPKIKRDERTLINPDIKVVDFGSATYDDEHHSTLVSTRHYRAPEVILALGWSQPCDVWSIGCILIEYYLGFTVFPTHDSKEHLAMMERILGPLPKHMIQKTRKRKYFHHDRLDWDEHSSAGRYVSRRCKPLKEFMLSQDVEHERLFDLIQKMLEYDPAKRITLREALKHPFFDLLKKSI
Sequence of CLK2 (P49760 whole entry): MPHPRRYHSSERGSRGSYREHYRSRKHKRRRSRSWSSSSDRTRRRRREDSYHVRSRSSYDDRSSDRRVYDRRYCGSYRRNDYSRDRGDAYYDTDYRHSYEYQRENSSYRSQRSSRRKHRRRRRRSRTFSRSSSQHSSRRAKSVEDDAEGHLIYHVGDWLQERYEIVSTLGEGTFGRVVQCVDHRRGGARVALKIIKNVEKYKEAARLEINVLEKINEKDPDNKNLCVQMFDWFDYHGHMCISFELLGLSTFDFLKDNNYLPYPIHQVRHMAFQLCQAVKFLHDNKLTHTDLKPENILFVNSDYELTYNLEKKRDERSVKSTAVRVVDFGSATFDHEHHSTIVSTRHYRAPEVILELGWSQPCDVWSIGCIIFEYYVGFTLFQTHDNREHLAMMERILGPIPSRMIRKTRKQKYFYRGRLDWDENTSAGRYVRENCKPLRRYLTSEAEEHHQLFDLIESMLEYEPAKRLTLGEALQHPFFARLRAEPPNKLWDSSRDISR

Nc1ncnc2c1c(I)cn2[C@@H]1O[C@H](CO)[C@@H](O)[C@H]1O [5-IT, 5-iodotubercidin] was tested, and the “remaining activity DYRK1A” value [1] was < 10%, the “remaining activity DYRK1B” value ([2]; 100 nmol/L) was < 10% and the IC50 ([2]; read-out: IC50 DYRK1B, ATP within 15 μmol/L of apparent KM) was 10 nM. The “remaining activity DYRK3” value ([3]; 100 nmol/L) was < 10%, the IC50 ([3]; read-out: IC50 DYRK3, ATP within 15 μmol/L of apparent KM) was 3 nM and the “remaining activity CLK1” value ([4]; 100 nmol/L) was < 10%. The IC50 ([4]; read-out: IC50 CLK1, ATP within 15 μmol/L of apparent KM) was 36 nM, the “remaining activity CLK2” value ([5]; 100 nmol/L) was < 10% and the IC50 ([5]; read-out: IC50 CLK2, ATP within 15 μmol/L of apparent KM) was 10 nM. The “remaining activity CLK3” value ([6]; 100 nmol/L) was < 10%, the IC50 ([6]; read-out: IC50 CLK3, ATP within 15 μmol/L of apparent KM) was 195 nM and the “remaining activity CLK4” value ([7]; 100 nmol/L) was < 10%. For the same compound, the IC50 ([7]; read-out: IC50 CLK4, ATP within 15 μmol/L of apparent KM) was 14 nM, the p27KIP phosphorylation [8] was “decrease” and the “increase in α-cell mass predicted by gene expression results” value ([9]; 95% CI 4.6–7.5) was 6.1%. For the same compound, the “β-cell mass increase that could account for gene expression changes” value ([9]; 95% CI 5.8–9.2) was 7.5%, the “increase in BrdU incorporation in β-cells of human islet grafts” value ([10]; P < 0.01) was “approximately fivefold” and the “increase in Ki67 staining of β-cells of human islet grafts” value ([10]; P < 0.05) was “approximately sixfold”. For the same compound, the “increase in PDX1/BrdU double-positive cells in human islet grafts” value ([10]; P < 0.05) was “approximately fourfold”, the “increase in PDX1/Ki67 double-positive cells in human islet grafts” value ([10]; P < 0.05) was “approximately sixfold” and the “increase in pHH3 immunostaining of β-cells of human islet grafts” value ([10]; P < 0.05) was ~10 fold. For the same compound, the “increase in BrdU+ β-cells in endogenous NSG pancreatic islets” value [11] was ~2.5 fold, the “α-cell proliferation in human islet grafts, treated vs nontreated” value [12] was “no significant alterations” and the “α-cell proliferation in endogenous mouse pancreas, treated vs nontreated” value [13] was “no significant alterations”. For the same compound, the “proliferation in liver, adipose, muscle and kidney tissue, treated vs control” value [14] was “no significant differences” and the “proliferation of all cell types in the heterogeneous culture system” value [15] was “did not induce proliferation of all cell types”.
